Hits are enriched below; roughly 2.3% of the tested compounds scored in any of these assays.
HGIII-sPLA2 inh – human group III sPLA2 inhibitors, primary screen, biochemical, QFRET, BODIPY PC-A2 liposome substrate. QFRET BODIPY PC-A2 liposome hydrolysis, fluorescence. hit rate 0.56% among 370,000. inhibition, % at 12.2 µM. AID 743126, 2013;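 active means inhibition above mean plus 3 SD of compounds lying within the high and low control bounds, cut at about 19% in these data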;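 further: 0% = median of test compound wells and 100% = no enzyme DMSO wells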
Calb FLC – C. albicans growth inhibition with fluconazole, primary screen, CaCi-2 strain, Alamar Blue fluorescence; C. albicans CaCi-2 + fluconazole, 48 h; growth inhibition, % (concentration not given with the values); hit rate 0.57% among 300,000; AID 1979, 2009;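 active means growth inhibition above about 58% in most replicates, limit read from the data, passing the limit was not always enough; inconclusive means exactly half the replicates above a set limit; inactive means most replicates below a set limit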;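 further: all wells also contain fluconazole at 8 µg/ml as a sub-toxic cotreatment; 0% = median of DMSO wells and 100% = median of geldanamycin control wells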
ARFGAP1 inh – inhibitors of rat ARFGAP1 GAP activity, primary screen, biochemical, fluorescence polarization, GDP tracer; ADP-ribosylation factor GTPase-activating protein 1 (Rattus norvegicus), Q62848; AID 651572, 2012; inhibition, % at 16.5 µM; Arfgap1-stimulated ARF1 GTP hydrolysis, GDP FP detection; hit rate 0.26% among 360,000;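 active means inhibition above a per-plate limit, mean inhibition of low control wells plus 3 SD, cut at about 25% in these data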;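 further: 0% = DMSO wells with enzyme and 100% = wells lacking Arfgap1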
Target sequence (Q62848 1-136 limits assumed): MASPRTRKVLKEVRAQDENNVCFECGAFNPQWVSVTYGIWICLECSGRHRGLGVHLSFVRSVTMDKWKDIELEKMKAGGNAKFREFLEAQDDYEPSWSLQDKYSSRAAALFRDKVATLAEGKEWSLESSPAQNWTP
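System: truncated rat Arfgap1 GAP domain / Medium: HEPES-based buffer, pH 7.5 / Also added: N-terminally truncated human ARF1-GTP substrate / Incubation: enzyme reaction 120 min at 25 °C after 20 min preincubation / Measured by: FP of antibody-bound GDP Alexa 633 tracer, ex 620/em 688 nm / Replicates: singlicate, each compound tested once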
ASAP1 GAP inh – inhibitors of human ASAP1 ArfGAP activity, primary screen, biochemical, fluorescence polarization; Arf-GAP with SH3 domain, ANK repeat and PH domain-containing protein 1 (Homo sapiens), …; ASAP1-stimulated ARF1 GTP hydrolysis, GDP FP detection; inhibition, % at 16.5 µM; hit rate 0.19% among 360,000; AID 624377, 2012; in the data active means inhibition above about 25%;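 further: 0% = vehicle with enzyme and substrate and 100% = no enzyme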
Target sequence (Q9ULH1 325-724 limits assumed): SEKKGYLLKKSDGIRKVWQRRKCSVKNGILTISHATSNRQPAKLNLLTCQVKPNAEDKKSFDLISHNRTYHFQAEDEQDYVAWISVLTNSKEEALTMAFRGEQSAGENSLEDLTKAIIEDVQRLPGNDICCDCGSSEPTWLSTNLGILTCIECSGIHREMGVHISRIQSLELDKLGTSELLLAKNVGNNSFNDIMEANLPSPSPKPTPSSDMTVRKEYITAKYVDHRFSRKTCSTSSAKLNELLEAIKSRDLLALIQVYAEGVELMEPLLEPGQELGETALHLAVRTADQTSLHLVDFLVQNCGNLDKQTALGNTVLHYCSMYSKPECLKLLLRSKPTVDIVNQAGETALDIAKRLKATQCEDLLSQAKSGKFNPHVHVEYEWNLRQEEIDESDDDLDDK
SKKanGAS inh – S. pyogenes SKKanGAS growth inhibitors in kanamycin, primary screen, streptokinase expression inhibitor project, SKKanGAS strain, BacTiter-Glo luminescence | 6 h | inhibition, % at 7.5 µM | hit rate 1.3% among 300,000 | AID 1662, 2009;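 active means mean replicate score, as percent of positive control median, at least 50; inconclusive means mean below 50 but one replicate at or above 50; inactive means mean and every replicate below 50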;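 further: strain carries kanamycin resistance gene driven by streptokinase promoter and grows in 40 µg/ml kanamycin; loss of luminescence reflects streptokinase promoter inhibition or plain growth inhibition; 0% = median of DMSO wells and 100% = positive control at its reference dose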
The depositor's hits bear a star; ? = inconclusive; nt = no result shown.

SMILES	HGIII-sPLA2 inh	Calb FLC	ARFGAP1 inh	ASAP1 GAP inh	SKKanGAS inh
O=C(O)c1ccccc1NC(c1ccccc1)c1ccc2cccnc2c1O (stereo unspecified)	9	nt	0	1	nt
CCCCCCCCn1c2c(c(=N)c3ccccc31)CCC2	13	?	0	-17	3
CCn1cc(C(=O)O)c(=O)c2cc(F)c(N3CCN(C(=O)Nc4ccccc4)CC3)cc21	1	?	-5	6	35
COc1cc(/C=C2\CCC/C(=C\c3ccc(O)c(OC)c3)C2=O)ccc1O	5	-7	18	15	65*
CC(=O)N1CCN(C(=O)CSc2nc3cccnc3n2C)CC1	5	nt	nt	nt	nt
COc1cc(NC(=O)CSc2ncnc3sc4c(c23)CCCC4)c(C(=O)O)cc1OC	0	0	6	0	55*
CCc1ccc(NC2=NCC(c3ccccc3)S2)cc1 (stereo unspecified)	-3	-26	0	2	94*
CN1C(=O)c2cccc(N(C)C)c2C1=O	9	19	5	0	-5
COC(=O)c1cc2c(c3c4cc(OC)ccc4n(S(=O)(=O)c4cccc(C)c4)c13)C(=O)N(Cc1ccc(N(C)C)cc1)C2	7	nt	0	-4	nt
COc1ccc(/C=C(/NC(=O)c2ccccc2)c2nc3ccc(Cl)cc3[nH]2)cc1OC	-4	70*	6	15	-2
CCCCN(CCCC)C1=Nc2ccccc2N/C1=C(/C#N)C(=O)OCC	2	-1	0	1	72*
NC(=O)c1cccc2c1-c1ccccc1/C2=N/NC(N)=S	7	1	-11	-4	-15
Cc1ccc2[nH]c(C(=O)N/N=C/c3ccccc3O)c(C)c2c1	15	-19	-4	2	101*
O=C(/C=C/c1ccccc1)NC(NC(=S)Nc1ccc(Cl)cc1Cl)C(Cl)(Cl)Cl (stereo unspecified)	nt	-28	nt	nt	76*
CCCCCCCn1c(NC(=O)CC)nc2ccccc21	-2	-17	-16	-5	104*
Cc1ccc(-c2cc(C(=O)NN=Cc3ccc(N(C)C)cc3)[nH]n2)cc1C	2	nt	nt	nt	nt
O=C(C1CCCCC1)N1CCC(c2nc3c(nnn3Cc3c(F)cccc3Cl)c(=O)[nH]2)CC1	5	16	2	4	68*
CCOc1ccc(CN(C(=O)c2oc3ccccc3c2C)C2CCS(=O)(=O)C2)cc1 (stereo unspecified)	-19	101*	-13	-8	nt
Cc1ccc(CN2C(C(=O)NC3CCCC3)CSCCS2(=O)=O)cc1 (stereo unspecified)	6	nt	nt	nt	nt
CCOC(=O)C1=NOC(C(=O)Nc2nccs2)(C(=O)C2CC2)C1 (stereo unspecified)	1	nt	nt	nt	nt
CCOc1ccc(NC(=O)Nc2ccc3nsnc3c2)cc1	-6	-4	4	5	-8
O=S1(=O)c2ccc(Br)cc2OC[C@@H](Cc2ccccc2)N1Cc1cn(Cc2ccc(F)cc2)nn1	1	nt	nt	nt	nt
CC(=NNC(=O)c1ccncc1)c1ccc2ccccc2c1O	20*	nt	-2	-9	nt
COc1ccccc1/C=N\NC(=O)c1c(C)nc2ccc(Cl)cn12	2	-28	-8	7	-3
CC(C)[C@@H]1CC[C@@H](C)c2c(-c3ccccc3)n[nH]c21	-8	28	1	6	88*
SMILES	HGIII-sPLA2 inh	Calb FLC	ARFGAP1 inh	ASAP1 GAP inh	SKKanGAS inh
COC(=O)[C@]12C[C@H](CC(=O)NCc3ccccc3)C(=O)N(Cc3cccc4ccccc34)C1=C[C@H](C(C)C)O[C@@H]2C1CC1	-17	nt	nt	nt	nt
Cc1cccc(NC(=S)NNC(=O)c2ccc(Br)o2)c1	14	-8	2	10	2
Nc1nc2c(ncn2[C@@H]2O[C@H](C(=O)N[C@H](Cc3ccccc3)C(=O)NCc3ccccc3)[C@@H](O)[C@H]2O)c(=O)[nH]1	8	nt	11	-9	nt
CC(C)(C)c1ccc(C(=O)NNC(=S)NC(=O)c2cccnc2)cc1	11	7	-6	9	100*
O=c1c2c(nc(NCCO)n1CC1CCCCC1)-c1ccccc1CC21CCCC1	-5	3	0	1	87*
CCOc1cccc(/C=N/Nc2ccc(S(=O)(=O)N(CC)CC)cn2)c1O	-1	26	-4	-3	91*
CN(c1ccccc1)c1ccc(/C=C(/CCC(=O)O)c2nc3ccccc3s2)cc1[N+](=O)[O-]	20*	nt	2	6	nt
Cc1ccc(CSc2ncnc3c2cnn3Cc2ccccc2)cc1C	-4	-9	-4	-6	26
CCC[C@H]1[C@@H](OC(=O)N2CCCC2)CC[C@@]23CCCN2C(=O)CCC[C@@H]13	0	nt	nt	nt	nt
CCOc1ccc(-n2c(SCC(=O)Nc3cc(C)c(NC(=O)c4ccccc4)cc3OC)nnc2-c2ccncc2)cc1	-7	nt	nt	nt	nt
Cc1c(C(=O)N2CCC(Cc3ccccc3)CC2)sc2ncnc(N3CCC(C)CC3)c12	-3	1	7	-6	56*
Cc1ccc(/C=[N+](\[O-])c2ccc(N(C)C)cc2)c2nsnc12	0	97*	-63	-55	4
COc1cnc(-c2ccccn2)nc1N(C)c1ccccc1	3	?	2	10	72*
COc1cc(C)c(Cc2cnc(N)nc2N)cc1OC	nt	nt	nt	nt	52*
COCc1cc(N2CCN(C(=O)OC(C)(C)C)C[C@@H]2C)ccc1N1CC[C@H](O)C1	-7	nt	-9	-5	nt
CC1=NN(c2ccccc2)C(=O)/C1=C/c1c(O)n(-c2ccc(F)c(Cl)c2)[nH]c1=O	nt	5	nt	nt	72*
CCOC(=O)C1=C(Cc2ccc(C)cc2)C(=O)c2ccccc2C1=O	0	28	-14	14	64*
O=C(N/N=C/c1ccc(O)c2ncccc12)c1cccc(Br)c1	13	116*	2	-3	15
O=C(Nc1ccc(OCC(F)(F)C(F)F)c(C(F)(F)F)c1)c1ccc(Cl)cc1	-9	15	10	1	92*
COC(=O)C1CN(Cc2ccc(C)cc2)CCS(=O)(=O)N1Cc1cn(Cc2ccc(C)cc2)nn1 (stereo unspecified)	-10	nt	nt	nt	nt
COc1ccc(NC(=O)C2(C)Cc3c(-c4cccc(C(N)=O)c4)ccnc3O2)cc1 (stereo unspecified)	2	nt	7	-24	nt
Cc1nn(C)c(C)c1C1C(C#N)=C(N)OC2=C1C(=O)CC(C)(C)C2 (stereo unspecified)	6	5	1	6	0
CCC(=O)NC(c1ccc(C)cc1)c1cc([N+](=O)[O-])c2cccnc2c1O (stereo unspecified)	8	110*	3	2	87*
